Data as given in ChEMBL document CHEMBL4138242, “Synthesis and antibacterial evaluation of novel cationic chalcone derivatives possessing broad spectrum antibacterial activity” (Eur J Med Chem, 2018).
Activity calls are given as the source filed them. The calls are words filed in the database; no cut-off is given here.

The compounds below were run on Klebsiella pneumoniae (assay: Antibacterial activity against drug-resistant carbapenemase producing Klebsiella pneumoniae clinical isolate EC-13-23 after 16 to 20 hrs by broth microdilution method).
Format: functional
Summary of the method: (§1)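 CLSI broth microdilution in Mueller-Hinton broth. A 4-6 h culture was diluted to about 10⁶ CFU/mL and mixed 1:1 with compound dilutions prepared at 256 to 0.5 µg/mL from aqueous stocks. Plates were incubated at 37 °C for 16-20 h and read visually for MIC. Each concentration was run in duplicate, and the experiment was repeated at least twice. Vancomycin and meropenem were comparators.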
`CCCCCCCC[N+](C)(C)CC(=O)Nc1ccc(C(=O)/C=C/c2ccc(OC)cc2)cc1.[Cl-]` gave an MIC of 8 mg/L.

What follows are compounds tested on Klebsiella pneumoniae (assay: Antibacterial activity against drug-resistant carbapenemase producing Klebsiella pneumoniae clinical isolate KP-14-5 after 16 to 20 hrs by broth microdilution method).
Format: functional
Summary of the method: as §1
`CCCCCCCC[N+](C)(C)CC(=O)Nc1ccc(C(=O)/C=C/c2ccc(OC)cc2)cc1.[Cl-]` gave an MIC of 8 mg/L.

The compounds below were run on Klebsiella pneumoniae (assay: Antibacterial activity against drug-resistant carbapenemase producing Klebsiella pneumoniae clinical isolate KP-13-55 after 16 to 20 hrs by broth microdilution method).
Format: functional
Summary of the method: as §1
Work on `CCCCCCCC[N+](C)(C)CC(=O)Nc1ccc(C(=O)/C=C/c2ccc(OC)cc2)cc1.[Cl-]` yielded an MIC of 16 mg/L.

Each compound was assayed on Klebsiella pneumoniae (assay: Antibacterial activity against drug-resistant carbapenemase producing Klebsiella pneumoniae clinical isolate KP-14-45 after 16 to 20 hrs by broth microdilution method).
Format: functional
Summary of the method: as §1
With `CCCCCCCC[N+](C)(C)CC(=O)Nc1ccc(C(=O)/C=C/c2ccc(OC)cc2)cc1.[Cl-]` the MIC was 16 mg/L.

The compounds below were run on Klebsiella pneumoniae (assay: Antibacterial activity against drug-resistant carbapenemase producing Klebsiella pneumoniae clinical isolate KP-14-18 after 16 to 20 hrs by broth microdilution method).
Format: functional
Summary of the method: as §1
`CCCCCCCC[N+](C)(C)CC(=O)Nc1ccc(C(=O)/C=C/c2ccc(OC)cc2)cc1.[Cl-]` showed an MIC of 16 mg/L.

The compounds below were run on Escherichia coli (assay: Antibacterial activity against drug-resistant NDM1 producing Escherichia coli clinical isolate EC-13-49 after 16 to 20 hrs by broth microdilution method).
Format: functional
Summary of the method: as §1
In the case of `CCCCCCCC[N+](C)(C)CC(=O)Nc1ccc(C(=O)/C=C/c2ccc(OC)cc2)cc1.[Cl-]`, the MIC is reported as 4 mg/L.

What follows are compounds tested on Escherichia coli (assay: Antibacterial activity against drug-resistant NDM1 producing Escherichia coli clinical isolate Ecl-14-58 after 16 to 20 hrs by broth microdilution method).
Format: functional
Summary of the method: as §1
Work on `CCCCCCCC[N+](C)(C)CC(=O)Nc1ccc(C(=O)/C=C/c2ccc(OC)cc2)cc1.[Cl-]` yielded an MIC of 8 mg/L.

Each compound was assayed on Escherichia coli (assay: Antibacterial activity against drug-resistant NDM1 producing Escherichia coli clinical isolate KP-13-58 after 16 to 20 hrs by broth microdilution method).
Format: functional
Summary of the method: as §1
Work on `CCCCCCCC[N+](C)(C)CC(=O)Nc1ccc(C(=O)/C=C/c2ccc(OC)cc2)cc1.[Cl-]` yielded an MIC of 1 mg/L.

The compounds below were run on Escherichia coli (assay: Antibacterial activity against drug-resistant NDM1 producing Escherichia coli clinical isolate Ecl-13-62 after 16 to 20 hrs by broth microdilution method).
Format: functional
Summary of the method: as §1
`CCCCCCCC[N+](C)(C)CC(=O)Nc1ccc(C(=O)/C=C/c2ccc(OC)cc2)cc1.[Cl-]` was tested, and the MIC was 8 mg/L.

What follows are compounds tested on Escherichia coli (assay: Antibacterial activity against drug-resistant NDM1 producing Escherichia coli clinical isolate EC-14-54 after 16 to 20 hrs by broth microdilution method).
Format: functional
Summary of the method: as §1
`CCCCCCCC[N+](C)(C)CC(=O)Nc1ccc(C(=O)/C=C/c2ccc(OC)cc2)cc1.[Cl-]` was tested, and the MIC was 4 mg/L.

What follows are compounds tested on Escherichia coli (assay: Antibacterial activity against drug-resistant NDM1 producing Escherichia coli clinical isolate Ecl-14-59 after 16 to 20 hrs by broth microdilution method).
Format: functional
Summary of the method: as §1
`CCCCCCCC[N+](C)(C)CC(=O)Nc1ccc(C(=O)/C=C/c2ccc(OC)cc2)cc1.[Cl-]` gave an MIC of 8 mg/L.

The compounds below were run on Escherichia coli (assay: Antibacterial activity against drug-resistant NDM1 producing Escherichia coli clinical isolate EA-14-61 after 16 to 20 hrs by broth microdilution method).
Format: functional
Summary of the method: as §1
`CCCCCCCC[N+](C)(C)CC(=O)Nc1ccc(C(=O)/C=C/c2ccc(OC)cc2)cc1.[Cl-]` gave an MIC of 8 mg/L.

These compounds were tested on Escherichia coli (assay: Antibacterial activity against drug-resistant NDM1 producing Escherichia coli clinical isolate Ecl-14-56 after 16 to 20 hrs by broth microdilution method).
Format: functional
Summary of the method: as §1
In the case of `CCCCCCCC[N+](C)(C)CC(=O)Nc1ccc(C(=O)/C=C/c2ccc(OC)cc2)cc1.[Cl-]`, the MIC is reported as 8 mg/L.

The compounds below were run on Escherichia coli (assay: Antibacterial activity against drug-resistant NDM1 producing Escherichia coli clinical isolate 1460 after 16 to 20 hrs by broth microdilution method).
Format: functional
Summary of the method: as §1
With `CCCCCCCC[N+](C)(C)CC(=O)Nc1ccc(C(=O)/C=C/c2ccc(OC)cc2)cc1.[Cl-]` the MIC was 8 mg/L.

Each compound was assayed on Escherichia coli (assay: Antibacterial activity against drug-resistant NDM1 producing Escherichia coli clinical isolate SM-15-84 after 16 to 20 hrs by broth microdilution method).
Format: functional
Summary of the method: as §1
For `CCCCCCCC[N+](C)(C)CC(=O)Nc1ccc(C(=O)/C=C/c2ccc(OC)cc2)cc1.[Cl-]`, the MIC was 16 mg/L.

What follows are compounds tested on Escherichia coli (assay: Antibacterial activity against drug-resistant NDM1 producing Escherichia coli clinical isolate CF-15-61 after 16 to 20 hrs by broth microdilution method).
Format: functional
Summary of the method: as §1
`CCCCCCCC[N+](C)(C)CC(=O)Nc1ccc(C(=O)/C=C/c2ccc(OC)cc2)cc1.[Cl-]` was tested, and the MIC was 8 mg/L.

These compounds were tested on Escherichia coli (assay: Antibacterial activity against drug-resistant NDM1 producing Escherichia coli clinical isolate CF-13-61 after 16 to 20 hrs by broth microdilution method).
Format: functional
Summary of the method: as §1
Work on `CCCCCCCC[N+](C)(C)CC(=O)Nc1ccc(C(=O)/C=C/c2ccc(OC)cc2)cc1.[Cl-]` yielded an MIC of 32 mg/L.

These compounds were tested on Staphylococcus aureus (assay: Induction of cytoplasmic membrane depolarization in Staphylococcus aureus ATCC 29213 at 10 to 20 ug/ml measured every 2 mins for 12 mins by DiSC35 dye-based fluorescence assay).
Format: functional, organism-based
Summary of the method: (§2)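 Mid-log cells (~10⁸ CFU/mL) were suspended in PBS (S. aureus) or HEPES/glucose/KCl with EDTA (E. coli). They were preloaded with DiSC3(5) for 30 min (S. aureus) or 40 min (E. coli), and baseline fluorescence was read for 8 min. Compound was added to 20 µg/mL final, and fluorescence (ex 622/em 670 nm) was read every 2 min for 12 min. Water served as control.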
With `CCCCCCCC[N+](C)(C)CC(=O)Nc1ccc(C(=O)/C=C/c2ccc(OC)cc2)cc1.[Cl-]` the Activity was “Active”.

Each compound was assayed on Escherichia coli (assay: Induction of cytoplasmic membrane depolarization in Escherichia coli ATCC 25922 at 10 to 20 ug/ml measured every 2 mins for 12 mins by DiSC35 dye-based fluorescence assay).
Format: functional, organism-based
Summary of the method: as §2
`CCCCCCCC[N+](C)(C)CC(=O)Nc1ccc(C(=O)/C=C/c2ccc(OC)cc2)cc1.[Cl-]` was tested, and the Activity was “Active”.

These compounds were tested on Staphylococcus aureus (assay: Induction of inner membrane permeabilization in Staphylococcus aureus ATCC 29213 at 10 to 20 ug/ml measured every 2 mins for 12 mins by propidium iodide staining-based fluorescence assay).
Format: functional, organism-based
Summary of the method: (§3)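 Mid-log cells (~10⁸ CFU/mL) were suspended in PBS (S. aureus) or HEPES/glucose/KCl (E. coli). They were preincubated with propidium iodide for 30 min (S. aureus) or 40 min (E. coli), and baseline fluorescence was read for 8 min. Compound was added to 20 µg/mL final, and fluorescence (ex 535/em 617 nm) was read every 2 min for 12 min.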
`CCCCCCCC[N+](C)(C)CC(=O)Nc1ccc(C(=O)/C=C/c2ccc(OC)cc2)cc1.[Cl-]` was tested, and the Activity was “Active”.

What follows are compounds tested on Escherichia coli (assay: Induction of inner membrane permeabilization in Escherichia coli ATCC 25922 at 10 to 20 ug/ml measured every 2 mins for 12 mins by propidium iodide staining-based fluorescence assay).
Format: functional, organism-based
Summary of the method: as §3
`CCCCCCCC[N+](C)(C)CC(=O)Nc1ccc(C(=O)/C=C/c2ccc(OC)cc2)cc1.[Cl-]` was tested, and the Activity was “Active”.
